Assay results of several laboratories.
Target: Calcium-dependent protein kinase 1 (CDPK1, Plasmodium falciparum, UniProt P62344)

Structure (SMILES) | read-out | action | technique | tested at | quantity | result
COc1cnc(Nc2cccc(S(N)(=O)=O)c2)nc1N1CCN(c2ccccc2)CC1 | binding | – | competition with immobilised ligand | 1 µM | remaining binding | 86%
COc1ccnn2ncc(-c3ccnc(N(C)C)n3)c12 | binding | – | – | 1 µM | remaining binding | 81%
CCN1CCN(Cc2ccc(C(=O)Nc3ccc(C)c(Oc4ccc5c(c4)CC(=O)N5)c3)cc2C(F)(F)F)CC1 | binding | – | competition with immobilised ligand | 1 µM | remaining binding | 68%
C[C@@H]1CCN(c2nccc(-c3cnn4ncccc34)n2)C1 | binding | – | – | 1 µM | remaining binding | 85%
Nc1ncnc2occ(-c3ccc(NC(=O)Nc4cc(C(F)(F)F)ccc4F)cc3)c12 | cell-free assay | inhibitor | – | 20 µM | remaining signal | 1.2%
N[C@@H]1CCN(c2nccc(-c3cnn4ncccc34)n2)C1 | binding | – | – | 1 µM | remaining binding | 91%
O=C(NCC1CCOCC1)c1n[nH]cc1NC(=O)c1c(F)cccc1F | binding | – | competition with immobilised ligand | 1 µM | remaining binding | 83%
C=CC(=O)N1CCC(C(=O)NCC(=O)N2CCN(c3nc(-c4cnc(N)nc4C(F)F)nc(N4CCOCC4)n3)CC2)CC1 | binding | – | competition with immobilised ligand | 1 µM | remaining binding | 81%
FC(F)(F)Oc1cccc(-c2cnc3ccc(-c4ccncc4)nn23)c1 | binding | – | competition with immobilised ligand | 5 µM | remaining binding | 4.5%
Cc1ccc(C(=O)Nc2ccc(CN3CCN(C)CC3)c(C(F)(F)F)c2)cc1C#Cc1cnc2cccnn12 | enzyme activity | inhibitor | – | 23.5 nM | remaining activity | 16%
CNC(=O)[C@@H]1CC[C@@H](n2c(-c3ccc4cnccc4c3)nc3ccc(C(=O)NCc4cccc(C(N)=O)c4)cc32)C1 | binding | – | competition with immobilised ligand | 1 µM | remaining binding | 99%
Nc1ncc2c(n1)-c1c([nH]c3ccc(C#CC4CC4)cc13)CCCC2 | binding | – | competition with immobilised ligand | 1 µM | remaining binding | 79%
O=C(Nc1c[nH]nc1C(=O)NC1CCNCC1)c1cc(F)cc(F)c1 | binding | – | competition with immobilised ligand | 1 µM | remaining binding | 89%
Cc1nn(C)cc1-c1nc2c(N3CCN(Cc4ccc(Cl)cc4)CC3)c(Cl)cnc2[nH]1 | binding | – | competition with immobilised ligand | 1 µM | remaining binding | 100%
c1cncc(-c2cccc(Nc3nccc(NC4CCCCC4)n3)c2)c1 | binding | – | competition with immobilised ligand | 10 µM | remaining binding | 24%
